This is a sample that favours compounds with a hit; in the whole collection about 4.8% have one here.
Jurkat NFkB inh: inhibitors of induced NF-kB luciferase reporter, primary screen, TCR NF-kB activation inhibitor project, cell-based, luminescence, uHTS; inhibition, % at 4 µM; AID 435003, 2010; Jurkat, PMA/ionomycin-induced NF-kB luciferase reporter; 0.53% of 330,000 active; in the data active = inhibition above about 50%
GPR7 antagonist: GPR7 receptor antagonists, primary screen, cell-based, fluorescence, single concentration; Neuropeptides B/W receptor type 1 (Homo sapiens), P48145; GPR7-expressing cells, fluorescence antagonist assay; inhibition, % at 4.4 µM; 1.1% of 290,000 active; in the data active = inhibition above about 16%, passing the limit was not always enough;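 also: cells stimulated with the agonist NPW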
Target sequence (P48145 whole entry, looked up): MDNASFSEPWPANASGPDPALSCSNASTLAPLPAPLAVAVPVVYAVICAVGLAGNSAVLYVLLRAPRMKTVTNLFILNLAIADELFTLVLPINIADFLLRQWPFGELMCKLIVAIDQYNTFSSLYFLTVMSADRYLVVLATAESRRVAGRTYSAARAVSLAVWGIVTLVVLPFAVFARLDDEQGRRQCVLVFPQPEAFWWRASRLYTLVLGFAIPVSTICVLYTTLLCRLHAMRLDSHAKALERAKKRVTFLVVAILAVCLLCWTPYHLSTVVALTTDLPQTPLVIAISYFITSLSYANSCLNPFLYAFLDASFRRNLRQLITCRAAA
T cruzi inh: inhibitors of intracellular T. cruzi growth, primary screen, luminescence, NIH3T3 host cells | T. cruzi beta-gal in NIH3T3, 90 h | inhibition, % (no concentration beside the values) | 1.4% of 300,000 active | AID 1885, 2009;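 active = mean inhibition across valid replicates above about 55%, limit read from the data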;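 also: signal also drops with host cell toxicity which is not excluded here; higher percent means less beta-gal luminescence so fewer parasites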
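System – NIH/3T3 host cells with β-galactosidase reporter T. cruzi · Doses – single 50 nL compound addition per well in DMSO · Reagent – 5000 T. cruzi trypomastigotes/well · Medium – Low-serum DMEM with 2% FBS · Timing – ≥90 h infection period, 3 h prior cell attachment · Evaluation – parasite load inhibition, % · Technique – GalScreen luminescence, 60 min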
HSF1 inh: HSF1 inhibitors in luciferase reporter cells, primary screen, cell-based, NIH3T3, luminescence; NIH3T3-HGL HSE-luciferase, MG132-induced, luminescence 8 h; stronger effect = lower value; 0.77% of 300,000 active; activity change, negative = inhibition, % at 7.5 µM (by protocol);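 active = more than half of replicate wells show activity change below -50%, luminescence cut by over half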;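 also: luciferase reports HSF-1 transcriptional activity via heat shock element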
HSF1 activator: HSF-1 activators, primary screen, NIH3T3-HGL cells, MG132 stress, luminescence, single point | NIH3T3-HGL HSF-1 luciferase reporter, 8 h; 100% = twice DMSO control signal | AID 504408, 2011 | 1.7% of 300,000 active | activation, % at 9 µM;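 active = mean replicate activation of at least 50% with a set share of replicates each reaching 50%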
697 NFkB inh: inhibitors of PMA/ionomycin-induced NF-kB reporter, 697 cells, primary screen, B-cell NF-kB inhibitor project, cell-based, luminescence, uHTS | 0.33% of 330,000 active | 697 B-cell NF-kB luciferase reporter, 16 h | inhibition, % at 4 µM; in the data active = inhibition above about 35%
GPR7 antag cf: GPR7 receptor antagonists, confirmation, cell-based, fluorescence, single concentration; shares compounds with GPR7 antagonist; AID 1952, 2009; inhibition, % at 4.4 µM; 52% of 2,400 active; GPR7-expressing cells, calcium fluorescence antagonist mode; in the data active = inhibition above about 24%;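 also: stimulated with the GPR7 agonist NPW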
MCHR1 antag: MCHR1 antagonists in cells, counter-screen for GPR7 antagonist project, cell-based, fluorescence, human; 62% of 2,400 active; inhibition, % at 4.4 µM; shares compounds with GPR7 antagonist; MCHR1-expressing cells, fluorescence antagonist assay; AID 2148, 2009; in the data active = inhibition above about 22%
Numbers stand for hits; i = inactive; nt = no result shown.

SMILES	Jurkat NFkB inh	GPR7 antagonist	T cruzi inh	HSF1 inh	HSF1 activator	697 NFkB inh	GPR7 antag cf	MCHR1 antag
COc1cccc(C(=O)Nc2ccncc2)c1OC	i	i	i	i	i	i	nt	nt
O=C(Nc1ccccc1)N1CCc2ccccc2C1	i	i	i	i	i	i	nt	nt
O=C(N/N=C/c1c[nH]c2ccccc12)c1ccccc1Cl	i	i	i	i	i	i	nt	nt
COc1ccccc1-c1cc(-c2ccc(O)cc2)nc(N)c1C#N	i	36.6	i	i	i	i	i	i
Cc1c(C(=O)N2CCN(c3ccccc3)CC2)sc2ncnc(N3CCN(c4ccccc4)CC3)c12	nt	i	nt	nt	nt	nt	nt	nt
CC1(C)Cc2c(sc(NC(=O)c3ccc(C(=O)c4ccccc4)cc3)c2C(N)=O)C(C)(C)N1	i	i	i	i	i	i	nt	nt
COc1ccc(NS(=O)(=O)c2cccc(C(=O)Nc3cccc(C(=O)O)c3)c2)cc1	i	i	i	i	i	i	nt	nt
Nc1nonc1C(=O)NCCNCc1c(OCc2ccccc2F)ccc2ccccc12	i	28.0	i	i	i	i	47.3	68.7
CCOc1cc(CNCc2ccccc2)ccc1OCc1ccc(Cl)cc1	i	65.8	55.3	i	i	i	56.4	77.8
COc1ccc2oc(C(=O)OCC(=O)NCc3ccco3)c(C)c2c1	i	nt	i	i	i	i	nt	nt
Cc1c(C(=O)Oc2ccc(-c3cnc4ccccc4n3)cc2)cccc1[N+](=O)[O-]	i	i	i	i	i	i	nt	nt
O=Cc1cc2ccccc2nc1SCc1ccc(Cl)cc1	i	i	i	i	i	i	nt	nt
O=C(NCCc1ccccc1)c1cc(S(=O)(=O)N2CCCC2)ccc1F	i	25.8	i	i	i	i	i	i
COc1ccccc1NC(=O)CSc1nc(=O)n(CCN2CCOCC2)c2c1CCC2	i	nt	i	i	i	i	nt	nt
Cc1nc(C)c(-c2ccc(SCC(=O)Nc3cccc(Cl)c3)nn2)s1	i	33.2	i	i	i	i	47.9	66.6
CCCC1C2C(=O)N(c3cccc(C)c3)C(=O)C2ON1c1ccccc1 (stereo not drawn)	i	i	i	i	i	i	nt	nt
CC(C)C(OC(=O)c1cccs1)C(=O)NCc1cccs1 (stereo not drawn)	i	36.5	i	i	i	i	i	i
COc1ccc(Nc2sc(C(=O)c3ccc(Cl)cc3)c(N)c2C(=O)Nc2ccccc2OC)cc1	i	71.2	i	i	i	i	92.9	99.7
Cc1ccc(C2c3[nH]c4ccccc4c3C[C@H]3C(=O)N(c4ccccc4C(=O)NCCN4CCOCC4)C(=O)N23)cc1 (stereo partly drawn)	i	28	i	i	i	i	i	22
CCCc1ccc(C(C)NC(=S)NCc2ccc(F)cc2)cc1 (stereo not drawn)	i	59.0	i	i	i	i	78.9	92.9
CC1=C(C(=O)Nc2cc(C(=O)N3CCN(c4cccc(C)c4C)CC3)ccc2C)SCCO1	i	i	i	i	i	i	nt	nt
Cc1ccc(S(=O)(=O)N2CCCCC2)cc1C(=O)N(C)CCOc1ccccc1	i	22.7	i	i	i	i	i	21.7
CCOC(=O)CSC1=C(C#N)C(c2ccccc2OC)CC(=O)N1 (stereo not drawn)	i	i	i	i	i	i	nt	nt
CCOC(=O)Cc1csc(NC(=O)C(C)c2ccc([N+](=O)[O-])cc2)n1 (stereo not drawn)	i	74.5	i	i	i	i	49.4	53.7
C=CCN1C(=O)CSc2ccc(C(=O)NCc3cccs3)cc21	i	27.8	i	i	i	i	i	i
SMILES	Jurkat NFkB inh	GPR7 antagonist	T cruzi inh	HSF1 inh	HSF1 activator	697 NFkB inh	GPR7 antag cf	MCHR1 antag
Clc1ccc(-c2c[n+](Cc3ccc(Cl)cc3Cl)c3n2CCCCC3)cc1	i	23.3	i	i	i	i	26.5	27.2
O=C(Cn1nc(-c2ccccc2)ccc1=O)Nc1ccc(-n2cnnn2)cc1	i	27	i	i	i	i	i	41
CC1=C(C(N)=O)C(c2cccs2)n2nc(-c3cccc(C)c3)nc2N1 (stereo not drawn)	i	i	i	i	i	i	nt	nt
CCN(Cc1ccccc1)C(=O)Cn1c(=O)n(CCC(=O)N2CCCCC2)c(=O)c2sccc21	i	i	i	i	i	i	nt	nt
O=C(c1ccco1)N1CCN(S(=O)(=O)c2ccc(S(=O)(=O)NC3CCCCC3)cc2)CC1	i	nt	i	i	i	i	nt	i
COC(=O)CSc1nc(N)c(C#N)c(CC(C)C)c1C#N	i	26.1	i	i	i	i	i	i
Cc1noc(C)c1S(=O)(=O)N(CC(=O)N1CCc2ccccc21)c1ccc(C(C)C)cc1	i	i	i	i	i	i	nt	nt
CCOc1ccc2nc3ccc4[nH]onc4c3c2c1	i	27.8	i	i	i	i	47.9	46.0
CCc1ccc(OCC2c3cc(OC)c(OC)cc3CCN2C(=S)NC)cc1 (stereo not drawn)	i	35.8	i	i	i	i	24.9	37.5
O=C(/C=C/c1cccc(Br)c1)NC1CCN(Cc2ccccc2)CC1	i	i	i	i	i	i	nt	nt
COC(=O)[C@@]1(Cc2ccc(F)cc2)[C@H]2c3cc(C(=O)N4CCCC4)n(CCc4ccccn4)c3C[C@H]2CN1C(=O)c1ccccc1	i	i	nt	nt	nt	i	nt	nt
CCCCOc1ccccc1C(=O)N(Cc1ccc(C)o1)C1CCS(=O)(=O)C1 (stereo not drawn)	i	i	i	i	i	i	nt	nt
COc1cc(CNCc2ccccn2)ccc1OCc1ccc(Cl)c(Cl)c1	i	24.2	i	i	i	i	i	68.4
CCCCN(C)C1=CC2=CC(=C(C#N)C#N)CCC2CC1 (stereo not drawn)	i	75.3	i	i	i	i	102.6	109.5
Cc1nn(-c2ccccc2)c(N)c1-c1ccccc1	i	i	i	i	i	i	nt	nt
Cc1cccc(C(=O)OC(C)C(=O)N2CCc3ccccc3C2)c1C (stereo not drawn)	i	nt	nt	nt	nt	i	nt	nt
Cc1cc(NC(=O)COC(=O)c2c(C)noc2C)ccc1Br	i	36.4	i	i	i	i	i	24.7
CN1CC(=O)N(CC(=O)Nc2cccc(S(=O)(=O)N3CCOCC3)c2)C1=O	i	i	i	i	i	i	nt	nt

Screens: PubChem BioAssay, several laboratories
